HTR1E agonist – agonists of human 5-HT1E serotonin receptor | CHO 5-HT1E Ga15 NFAT-bla reporter, FRET; 0% DMSO wells, 100% control agonist wells | 65,000 compounds, 0.69% hits | activation, % at 6 µM | P28566;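 active = activation above a set limit, the screen-wide mean activation plus 3 SD, cut at about 8.5% in these data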
HEK293 NFkB inh – lowers PMA/ionomycin-induced NF-kB signal in HEK293 cells; 62,000 compounds, 0.21% hits; HEK-293 NF-kB luciferase reporter, luminescence; inhibition, % at 3 µM;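 active = inhibition above the mean of all tested compounds plus 3 SD, cut at about 40% in these data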
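System: NF-kB luciferase reporter HEK-293 cells | Replication: Single test | Control set: DMSO vs reference inhibitor | Evaluation: % inhibition | Schedule: 1 h pretreatment, 16 h stimulation, 37 °C | Probe or stimulus: PMA with ionomycin | Compound dosing: One dose, 3 µM | Detection: Luciferase luminescence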
Jurkat viability – reduces viability or proliferation of Jurkat cells | 56,000 compounds, 1.2% hits | inhibition, % at 4 µM | AID 463 | Jurkat E6.1 viability, ATP luminescence, 48 h;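 active = inhibition above the mean inhibition of all tested compounds plus 3 SD, cut at about 28% in these data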
5HT1a ag – 5-HT1a (human) receptor agonism. activation, % at 10 µM. CHO 5-HT1a Ga15 NFAT-bla reporter, FRET ratio; 0% basal, 100% maximal reference agonist. P08908. AID 567. 65,000 compounds, 0.56% hits;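 active = activation above the screen-wide mean activation plus 3 SD, cut at about 19% in these data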
Target sequence (P08908 whole entry, looked up): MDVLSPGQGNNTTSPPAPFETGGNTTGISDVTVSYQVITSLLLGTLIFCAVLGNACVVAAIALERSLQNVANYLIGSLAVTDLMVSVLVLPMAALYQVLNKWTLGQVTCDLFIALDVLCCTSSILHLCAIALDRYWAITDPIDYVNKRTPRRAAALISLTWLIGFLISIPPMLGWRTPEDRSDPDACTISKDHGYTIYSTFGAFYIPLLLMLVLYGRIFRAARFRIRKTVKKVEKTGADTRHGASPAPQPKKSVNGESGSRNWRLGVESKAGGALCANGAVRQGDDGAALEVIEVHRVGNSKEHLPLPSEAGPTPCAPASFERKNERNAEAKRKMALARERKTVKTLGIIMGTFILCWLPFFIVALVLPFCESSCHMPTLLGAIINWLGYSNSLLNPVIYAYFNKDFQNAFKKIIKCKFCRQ
5HT1a antag – blocks the human serotonin 5-HT1a receptor | P08908 | CHO 5-HT1a Ga15 NFAT-bla reporter, antagonist mode | inhibition, % at 10 µM | 62,000 compounds, 0.68% hits | AID 612;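 active = inhibition above the mean of all tested compounds plus 3 SD, cut at about 43% in these data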;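 note: receptor stimulated by 5-CT agonist at 100 nM near EC80; beta-lactamase reporter measured by ratiometric fluorescence of a cleavable substrate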
HTR1E antagonist – antagonists of human 5-HT1E serotonin receptor; P28566; CHO 5-HT1E Ga15 NFAT-bla reporter, FRET, antagonist; inhibition, % at 6 µM; 65,000 compounds, 0.99% hits; AID 571;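 active = inhibition above a set limit, the mean inhibition across every tested compound plus 3 SD, cut at about 29% in these data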;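 note: signal is the 460 over 535 nm emission ratio of beta-lactamase substrate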
Numbers stand for hits; . = inactive; / = not tested or not shown. Rows were chosen to be rich in hits. Some 3.3% of all compounds tested hit in one or more screens of this group.

SMILES	HTR1E agonist	HEK293 NFkB inh	Jurkat viability	5HT1a ag	5HT1a antag	HTR1E antagonist
O=C(Nc1ccncc1)C1CCCN(S(=O)(=O)c2cccc3cccnc23)C1 (configuration not stated)	.	.	89	.	.	.
CCOC(=O)C1CCN(C(=O)Cc2c(C(=O)O)n(C)c3ccccc23)CC1	116.9	.	.	.	.	.
CCCCNC(=O)c1c(N)n(/N=C/c2ccccn2)c2nc3ccccc3nc12	.	.	/	.	.	.
C=CCNc1nc(-c2c(C)nc3sccn23)cs1	.	.	.	.	.	.
COc1ccc(OC)c(NC(=O)C2C3CCC(C3=C(C)C)C2C(=O)O)c1 (configuration not stated)	.	.	.	.	.	.
Cn1cccc1Cc1nnc(SCC(=O)N2CCOCC2)n1CCc1ccccc1	.	.	.	473	.	.
O=C(CSCC(=O)N1CCCCC1)OCC(=O)c1c[nH]c2ccccc12	.	.	.	.	.	.
CC(=O)c1sc(NC(=O)C2(F)C(F)(F)C(F)(F)C(F)(F)C(F)(F)C2(F)F)nc1C	.	90	90	.	65	.
CC(=O)c1c(C)[nH]c(C(=O)OCc2nnc(-c3ccccc3)o2)c1C	.	.	.	.	.	35
O=C(Nc1ccc(OC(F)F)c(Cl)c1)Nc1ccc2c(c1)OCO2	.	.	.	.	60.7	.
CCn1ncc(C2=NOC(C(=O)NCc3ccccc3)C2)c1C (configuration not stated)	.	.	93	.	.	37
CCNC(=O)CSc1nc2ccccc2c(=O)n1CCCOC(C)C	.	.	.	.	.	.
CC(=O)OC(C(=O)NC1CCCCC1)c1ccc(C)cc1 (configuration not stated)	32	.	.	.	.	.
C=CCc1ccc(OCCCCCN2CCOCC2)c(OC)c1	.	.	.	.	.	.
O=C(NCc1ccco1)c1cc2ccc(O)cc2oc1=O	37.6	.	.	189.2	.	.
Cc1ccc(C(=O)OCc2nnc(-c3ccccc3)o2)o1	.	.	.	.	.	.
COc1cc(NS(=O)(=O)c2ccc(C)cc2C)cc(OC)c1OC	.	.	39.2	.	.	.
COc1ccc(N2CCN(CCNC(=O)CCS(=O)(=O)c3cccc4nsnc34)CC2)cc1	.	.	/	.	.	.
O=c1c2ccccc2nc(N2CCN(c3ccccc3)CC2)n1Cc1ccccc1	.	.	.	.	46.8	.
CCn1ncc(C2=NOC(C(=O)NCc3ccc(OC)cc3)C2)c1C (configuration not stated)	.	.	39	.	.	.
O=c1cc(-c2ccccc2)[nH]c2nc3ccccc3n12	.	.	47	.	.	.
Cc1ccc(NC2=NCC(=O)N2Cc2ccc3c(c2)OCO3)cc1	.	.	.	.	.	.
CCOCCCNC(=O)Cn1cc2c(n1)CCCCC2	.	.	.	.	.	.
CCOc1ccccc1CN(Cc1ccco1)S(=O)(=O)c1ccc(-n2cnnn2)c(OC)c1	.	.	67.3	.	53.5	.
CCCCOc1ccccc1C1CC(=O)NC2=C1C(=O)CCC2 (configuration not stated)	.	.	74	.	.	29
SMILES	HTR1E agonist	HEK293 NFkB inh	Jurkat viability	5HT1a ag	5HT1a antag	HTR1E antagonist
CC(C)c1nc2sc3c(NCc4ccco4)ncnc3c2c2c1COC(C)(C)C2	.	.	/	.	.	55.8
CCn1c(C(=O)N2CCC(C(=O)NCc3ccc4c(c3)OCO4)CC2)cc2sccc21	.	.	.	20	.	.
COc1cc(S(=O)(=O)N2CCN(c3ccccc3)CC2)ccc1Cl	.	.	.	.	.	.
Cc1ccc(CNC(=O)c2ccccc2NC(=O)CSc2nnnn2C)cc1	.	.	.	.	.	.
Cc1ccc(C2=Nc3ccccc3NC(C)(c3ccc(C)o3)C2)o1 (configuration not stated)	16.7	.	.	.	49.1	.
CCCc1cc(C(=O)N2CCN(c3ccccc3C)CC2)cs1	.	.	.	.	.	.
CN1CCN(S(=O)(=O)c2ccc(NC(=O)c3csc4ccccc34)cc2)CC1	.	.	.	.	.	35
C=C(C)c1nc(N)nc(N)n1	.	.	.	31.7	.	.
Cc1ccc(-c2nc(CN(C)C)cc(CN(C)C)c2O)cc1	.	.	.	.	.	.
COc1cccc2cc(C(=O)N3CCc4ccccc43)c(=O)oc12	.	.	.	.	.	.
COc1cc(NC(=O)CSCc2cnn(-c3ccccc3)c2-n2cccc2)cc(OC)c1	.	.	.	.	.	.
N#CC1=C(N)N(c2ccccc2)C(c2ccco2)C1(C#N)C#N (configuration not stated)	.	.	.	42	.	.
NC/C(=N\O)c1ccc(Cl)cc1Cl	13	.	.	.	.	.
CCOC(=O)CSC1=C(C#N)C(c2ccc(Cl)cc2)CC(=O)N1 (configuration not stated)	.	.	.	.	.	.
Cc1nnc2n1N=CC=C(C(C)(C)C)S2	.	.	.	.	.	.
CCCSc1nnc(NC(=O)Nc2ccc(F)cc2)s1	.	/	/	.	/	32
CCN(CC)c1nc(C#N)cc(-c2ccc(OC)cc2)n1	.	.	41	.	.	.
Cc1cc(C(=O)NCc2cccnc2)n(-c2ccccc2)n1	.	.	.	.	.	.
CCOC(=O)c1sc2c(c1C)C(c1cccs1)C1=C(CCCC1=O)N2 (configuration not stated)	.	.	.	22	.	.
O=S(CCc1ccncc1)Cc1ccccc1 (configuration not stated)	.	/	/	40	/	.
Cc1cc(N2C3CCC2CC(O)(c2ccc(F)cc2)C3)nc(-c2ccccc2)n1 (configuration not stated)	.	.	.	.	43	.
COc1cccc(-c2cc(C(=O)Nc3cccc(O)c3)no2)c1	.	.	49	.	.	.
Cc1ccc2c(c1)nnn2C1CCN(S(=O)(=O)c2ccc(C(=O)N3C(C)CCCC3C)cc2)CC1 (configuration not stated)	.	.	43.4	.	.	.
Cc1ncc(CO)c2cc(C(N)=O)c(=Nc3ccccc3)oc12	.	.	.	.	.	.
CC1(C)Cc2c(C#N)c(NCc3ccco3)nc(-c3ccco3)c2CO1	11.2	/	/	54.1	/	.
CCOC(=O)C1CCN(C(=O)Cn2cc(C(=O)C3CC3)c3ccccc32)CC1	.	.	.	.	.	.
COC(=O)c1ccc(CSc2nnc(SCc3ccc(C(=O)OC)o3)s2)o1	.	.	.	.	.	.
O=C(c1cc2ccccc2o1)N1CCN(c2ccccc2Cl)CC1	.	.	.	.	.	.
CCN(C(=O)c1cc2cc3ccc(C)cc3nc2o1)c1ccc(OC)cc1	.	.	.	.	46	.
